# Data as given in ChEMBL document CHEMBL4270599, “Synthesis of a 3'-C-ethynyl-β-d-ribofuranose purine nucleoside library: Discovery of C7-deazapurine analogs as potent antiproliferative nucleosides” (Eur J Med Chem, 2018).
# Tests used:
# [1] = test system: CCRF-CEM; experiment: Antiproliferative activity against human CEM cells after 72 hrs by Coulter counter method; assay type: functional, cell-based
# Summary of the method: (§1)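 Cell count assay in 96-well microtiter plates; (5–7.5) × 10⁴ tumor cells per well plus test compound. Cells proliferated at 37 °C in humidified CO₂-controlled atmosphere, 48 h for murine leukemia L1210, 72 h for human lymphocytic CEM and cervix carcinoma HeLa. Counted by Coulter counter; IC₅₀ is the concentration that inhibits proliferation by 50%.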
# [2] = test system: HeLa; experiment: Antiproliferative activity against human HeLa cells after 72 hrs by Coulter counter method; assay type: functional, cell-based; summary of the method: as §1
# [3] = test system: HOP-62; experiment: Cytotoxicity against human HOP62 cells after 48 hrs by SRB assay; assay type: functional; conditions: HOP-62, 48 h
# [4] = test system: COLO 205; experiment: Cytotoxicity against human COLO205 cells after 48 hrs by SRB assay; assay type: functional; conditions: COLO 205, 48 h
# [5] = test system: SF-295; experiment: Cytotoxicity against human SF295 cells after 48 hrs by SRB assay; assay type: functional; conditions: SF-295, 48 h
# [6] = test system: SNB-19; experiment: Cytotoxicity against human SNB19 cells after 48 hrs by SRB assay; assay type: functional; conditions: SNB-19, 48 h
# [7] = test system: M14; experiment: Cytotoxicity against human M14 cells after 48 hrs by SRB assay; assay type: functional; conditions: M14, 48 h
# [8] = test system: MDA-MB-435; experiment: Cytotoxicity against human MDA-MB-435 cells after 48 hrs by SRB assay; assay type: functional; conditions: MDA-MB-435, 48 h
# [9] = test system: SK-MEL-5; experiment: Cytotoxicity against human SK-MEL-5 cells after 48 hrs by SRB assay; assay type: functional; conditions: SK-MEL-5, 48 h
# [10] = test system: OVCAR-8; experiment: Cytotoxicity against human OVCAR8 cells after 48 hrs by SRB assay; assay type: functional; conditions: OVCAR-8, 48 h
# [11] = test system: SK-OV-3; experiment: Cytotoxicity against human SKOV3 cells after 48 hrs by SRB assay; assay type: functional; conditions: SK-OV-3, 48 h
# [12] = test system: ACHN; experiment: Cytotoxicity against human ACHN cells after 48 hrs by SRB assay; assay type: functional
# [13] = test system: T47D; experiment: Cytotoxicity against human T47D cells after 48 hrs by SRB assay; assay type: functional
# [14] = test system: A549; experiment: Growth inhibition of human A549/ATCC cells assessed as cell growth at 10^-8 M incubated for 48 hrs by sulforhodamine B assay relative to control; assay type: functional; conditions: A549, 48 h, read-out: Activity
# [15] = test system: NCI-H226; experiment: Growth inhibition of human NCI-H226 cells assessed as cell growth at 10^-8 M incubated for 48 hrs by sulforhodamine B assay relative to control; assay type: functional; conditions: NCI-H226, 48 h, read-out: Activity
# [16] = test system: U-251; experiment: Growth inhibition of human U251 cells assessed as cell growth at 10^-8 M incubated for 48 hrs by sulforhodamine B assay relative to control; assay type: functional; conditions: U-251, 48 h, read-out: Activity
# [17] = test system: RPMI-8226; experiment: Growth inhibition of human RPMI8226 cells assessed as cell growth at 10^-7 M incubated for 48 hrs by sulforhodamine B assay relative to control; assay type: functional; conditions: RPMI-8226, 48 h, read-out: Activity
# [18] = test system: NCI-H226; experiment: Growth inhibition of human NCI-H226 cells assessed as cell growth at 10^-7 M incubated for 48 hrs by sulforhodamine B assay relative to control; assay type: functional; conditions: NCI-H226, 48 h, read-out: Activity
# [19] = test system: HT-29; experiment: Growth inhibition of human HT-29 cells assessed as cell growth at 10^-7 M incubated for 48 hrs by sulforhodamine B assay relative to control; assay type: functional; conditions: HT-29, 48 h, read-out: Activity
# [20] = test system: SF-539; experiment: Growth inhibition of human SF539 cells assessed as cell growth at 10^-7 M incubated for 48 hrs by sulforhodamine B assay relative to control; assay type: functional; conditions: SF-539, 48 h, read-out: Activity
# [21] = test system: M14; experiment: Growth inhibition of human M14 cells assessed as cell growth at 10^-7 M incubated for 48 hrs by sulforhodamine B assay relative to control; assay type: functional; conditions: M14, 48 h, read-out: Activity
# [22] = test system: OVCAR-3; experiment: Growth inhibition of human OVCAR3 cells assessed as cell growth at 10^-7 M incubated for 48 hrs by sulforhodamine B assay relative to control; assay type: functional; conditions: OVCAR-3, 48 h, read-out: Activity
# [23] = test system: MOLT-4; experiment: Growth inhibition of human MOLT4 cells assessed as cell growth at 10^-6 M incubated for 48 hrs by sulforhodamine B assay relative to control; assay type: functional; conditions: MOLT-4, 48 h, read-out: Activity
# [24] = test system: HOP-92; experiment: Growth inhibition of human HOP92 cells assessed as cell growth at 10^-6 M incubated for 48 hrs by sulforhodamine B assay relative to control; assay type: functional; conditions: HOP-92, 48 h, read-out: Activity
# [25] = test system: SF-268; experiment: Growth inhibition of human SF268 cells assessed as cell growth at 10^-6 M incubated for 48 hrs by sulforhodamine B assay relative to control; assay type: functional; conditions: SF-268, 48 h, read-out: Activity
# [26] = test system: SF-539; experiment: Growth inhibition of human SF539 cells assessed as cell growth at 10^-6 M incubated for 48 hrs by sulforhodamine B assay relative to control; assay type: functional; conditions: SF-539, 48 h, read-out: Activity
# [27] = test system: PC-3; experiment: Growth inhibition of human PC3 cells assessed as cell growth at 10^-6 M incubated for 48 hrs by sulforhodamine B assay relative to control; assay type: functional; conditions: PC-3, 48 h, read-out: Activity
# [28] = test system: MCF7; experiment: Growth inhibition of human MCF7 cells assessed as cell growth at 10^-6 M incubated for 48 hrs by sulforhodamine B assay relative to control; assay type: functional; conditions: MCF7, 48 h, read-out: Activity
# [29] = test system: KM12; experiment: Growth inhibition of human KM12 cells assessed as cell growth at 10^-5 M incubated for 48 hrs by sulforhodamine B assay relative to control; assay type: functional; conditions: KM12, 48 h, read-out: Activity
# [30] = test system: SK-OV-3; experiment: Growth inhibition of human SKOV3 cells assessed as cell growth at 10^-4 M incubated for 48 hrs by sulforhodamine B assay relative to control; assay type: functional; conditions: SK-OV-3, 48 h, read-out: Activity
# [31] = test system: TK-10; experiment: Growth inhibition of human TK10 cells assessed as cell growth at 10^-4 M incubated for 48 hrs by sulforhodamine B assay relative to control; assay type: functional; conditions: TK-10, 48 h, read-out: Activity
# [32] = read-out: pLC50 (the source's name) (converted)
smiles,measurement,setting,value
C#C[C@@]1(O)[C@@H](CO)O[C@@H](n2ccc3c(N)ncnc32)[C@@H]1O,IC50,[1],0.71 µM
same,IC50,[2],0.88 µM
same,TGI,[3]; read-out: TGI,7.91 µM
same,GI50,[3]; read-out: pGI50 (converted),2.04 µM
same,CC50,[3]; [32],> 100 µM
same,TGI,[3]; read-out: pTGI (converted),7.94 µM
same,TGI,[4]; read-out: TGI,2.67 µM
same,GI50,[4]; read-out: pGI50 (converted),0.676 µM
same,CC50,[4]; [32],8.91 µM
same,TGI,[4]; read-out: pTGI (converted),2.69 µM
same,TGI,[5]; read-out: TGI,5.33 µM
same,GI50,[5]; read-out: pGI50 (converted),1.74 µM
same,CC50,[5]; [32],> 100 µM
same,TGI,[5]; read-out: pTGI (converted),5.37 µM
same,TGI,[6]; read-out: TGI,6.6 µM
same,GI50,[6]; read-out: pGI50 (converted),1.62 µM
same,CC50,[6]; [32],> 100 µM
same,TGI,[6]; read-out: pTGI (converted),6.61 µM
same,TGI,[7]; read-out: TGI,3 µM
same,GI50,[7]; read-out: pGI50 (converted),1.41 µM
same,CC50,[7]; [32],6.31 µM
same,TGI,[7]; read-out: pTGI (converted),3.02 µM
same,TGI,[8]; read-out: TGI,3.49 µM
same,GI50,[8]; read-out: pGI50 (converted),1.48 µM
same,CC50,[8]; [32],8.13 µM
same,TGI,[8]; read-out: pTGI (converted),3.47 µM
same,TGI,[9]; read-out: TGI,2.96 µM
same,GI50,[9]; read-out: pGI50 (converted),1.55 µM
same,CC50,[9]; [32],5.62 µM
same,TGI,[9]; read-out: pTGI (converted),2.95 µM
same,TGI,[10]; read-out: TGI,4.11 µM
same,GI50,[10]; read-out: pGI50 (converted),1.02 µM
same,CC50,[10]; [32],34.7 µM
same,TGI,[10]; read-out: pTGI (converted),4.07 µM
same,TGI,[11]; read-out: TGI,5.24 µM
same,GI50,[11]; read-out: pGI50 (converted),1.07 µM
same,CC50,[11]; [32],> 100 µM
same,TGI,[11]; read-out: pTGI (converted),5.25 µM
same,GI50,[12],0.562 µM
same,CC50,[12]; read-out: LC50 (the source's name),> 100 µM
same,TGI,[12]; read-out: TGI,4.48 µM
same,TGI,[12]; read-out: pTGI (converted),4.47 µM
same,TGI,[13]; read-out: TGI,2.14 µM
same,GI50,[13]; read-out: pGI50 (converted),0.447 µM
same,CC50,[13]; [32],7.59 µM
same,TGI,[13]; read-out: pTGI (converted),2.14 µM
same,growth at 0.01 µM,[14],100%
same,growth at 0.01 µM,[15],94%
same,growth at 0.01 µM,[16],102%
same,growth at 0.1 µM,[17],98%
same,growth at 0.1 µM,[18],111%
same,growth at 0.1 µM,[19],95%
same,growth at 0.1 µM,[20],103%
same,growth at 0.1 µM,[21],99%
same,growth at 0.1 µM,[22],106%
same,growth at 1 µM,[23],38%
same,growth at 1 µM,[24],86%
same,growth at 1 µM,[25],76%
same,growth at 1 µM,[26],88%
same,growth at 1 µM,[27],45%
same,growth at 1 µM,[28],13%
same,growth at 10 µM,[29],2%
same,growth at 100 µM,[30],-11%
same,growth at 100 µM,[31],-5%
